Experimental data: ChEMBL document CHEMBL4325889, “Natural products hybrids: 3,5,4'-Trimethoxystilbene-5,6,7-trimethoxyflavone chimeric analogs as potential cytotoxic agents against diverse human cancer cells” (Eur J Med Chem, 2019)

How the values were obtained:
Assay type in all cases: functional
OVCAR-5 = assay: Growth inhibition of human OVCAR5 cells at 10 uM after 48 hrs by SRB assay relative to control; conditions: OVCAR-5, 48 h, read-out: GI
Procedure, shortened: (§1)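 Screened at the National Cancer Institute by the standard NCI protocol using the sulforhodamine B assay, which measures cellular protein. Single dose of 10 µM. Result is percent growth inhibition; values above 100% mean cell number fell below the initial population. Values are the average of duplicates.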

HCT-15 = assay: Growth inhibition of human HCT15 cells at 10 uM after 48 hrs by SRB assay relative to control; conditions: HCT-15, 48 h, read-out: GI; procedure, shortened: as §1
SR = assay: Growth inhibition of human SR cells at 10 uM after 48 hrs by SRB assay relative to control; conditions: read-out: GI
Procedure, shortened: (§2)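 NCI screen against its human cancer cell line panel by the standard NCI protocol, SRB protein stain. Single dose of 10 μM. Percent growth inhibition versus control; values above 100% mean the cell population fell below the starting number. Each value is the mean of duplicates.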

KM12 = assay: Growth inhibition of human KM12 cells at 10 uM after 48 hrs by SRB assay relative to control; conditions: KM12, 48 h, read-out: GI; procedure, shortened: as §1
SK-MEL-2 = assay: Growth inhibition of human SK-MEL-2 cells at 10 uM after 48 hrs by SRB assay relative to control; conditions: SK-MEL-2, 48 h, read-out: GI; procedure, shortened: as §1
HT-29 = assay: Growth inhibition of human HT-29 cells at 10 uM after 48 hrs by SRB assay relative to control; conditions: HT-29, 48 h, read-out: GI; procedure, shortened: as §1
CAKI-1 = assay: Growth inhibition of human Caki1 cells at 10 uM after 48 hrs by SRB assay relative to control; conditions: CAKI-1, 48 h, read-out: GI; procedure, shortened: as §1
HCT-116 = assay: Growth inhibition of human HCT116 cells at 10 uM after 48 hrs by SRB assay relative to control; conditions: HCT-116, 48 h, read-out: GI; procedure, shortened: as §1
OVCAR-3 = assay: Growth inhibition of human OVCAR3 cells at 10 uM after 48 hrs by SRB assay relative to control; conditions: OVCAR-3, 48 h, read-out: GI; procedure, shortened: as §1
OVCAR-8 = assay: Growth inhibition of human OVCAR8 cells at 10 uM after 48 hrs by SRB assay relative to control; conditions: OVCAR-8, 48 h, read-out: GI; procedure, shortened: as §1
IGROV-1 = assay: Growth inhibition of human IGROV1 cells at 10 uM after 48 hrs by SRB assay relative to control; conditions: IGROV-1, 48 h, read-out: GI; procedure, shortened: as §1
UACC-62 = assay: Growth inhibition of human UACC62 cells at 10 uM after 48 hrs by SRB assay relative to control; conditions: UACC-62, 48 h, read-out: GI; procedure, shortened: as §2
ACHN = assay: Growth inhibition of human ACHN cells at 10 uM after 48 hrs by SRB assay relative to control; conditions: read-out: GI; procedure, shortened: as §1
MDA-MB-468 = assay: Growth inhibition of human MDA-MB-468 cells at 10 uM after 48 hrs by SRB assay relative to control; conditions: MDA-MB-468, 48 h, read-out: GI; procedure, shortened: as §1
HOP-92 = assay: Growth inhibition of human HOP92 cells at 10 uM after 48 hrs by SRB assay relative to control; conditions: HOP-92, 48 h, read-out: GI; procedure, shortened: as §1
U-251 = assay: Growth inhibition of human U251 cells at 10 uM after 48 hrs by SRB assay relative to control; conditions: U-251, 48 h, read-out: GI; procedure, shortened: as §2
SW-620 = assay: Growth inhibition of human SW620 cells at 10 uM after 48 hrs by SRB assay relative to control; conditions: SW-620, 48 h, read-out: GI; procedure, shortened: as §2
SNB-19 = assay: Growth inhibition of human SNB19 cells at 10 uM after 48 hrs by SRB assay relative to control; conditions: SNB-19, 48 h, read-out: GI; procedure, shortened: as §2
SF-268 = assay: Growth inhibition of human SF268 cells at 10 uM after 48 hrs by SRB assay relative to control; conditions: SF-268, 48 h, read-out: GI; procedure, shortened: as §1
SK-MEL-5 = assay: Growth inhibition of human SK-MEL-5 cells at 10 uM after 48 hrs by SRB assay relative to control; conditions: SK-MEL-5, 48 h, read-out: GI; procedure, shortened: as §1

Row | SMILES | inhibition of growth at 10 µM (OVCAR-5) | inhibition of growth at 10 µM (HCT-15) | inhibition of growth at 10 µM (SR) | inhibition of growth at 10 µM (KM12) | inhibition of growth at 10 µM (SK-MEL-2) | inhibition of growth at 10 µM (HT-29) | inhibition of growth at 10 µM (CAKI-1) | inhibition of growth at 10 µM (HCT-116) | inhibition of growth at 10 µM (OVCAR-3) | inhibition of growth at 10 µM (OVCAR-8) | inhibition of growth at 10 µM (IGROV-1) | inhibition of growth at 10 µM (UACC-62) | inhibition of growth at 10 µM (ACHN) | inhibition of growth at 10 µM (MDA-MB-468) | inhibition of growth at 10 µM (HOP-92) | inhibition of growth at 10 µM (U-251) | inhibition of growth at 10 µM (SW-620) | inhibition of growth at 10 µM (SNB-19) | inhibition of growth at 10 µM (SF-268) | inhibition of growth at 10 µM (SK-MEL-5)
1 | COc1ccccc1NC(=O)c1cccc(-c2cc(=O)c3c(O)c(OC)c(OC)cc3o2)c1 | 8.1% | 13% | 21.5% | 0.81% | 14.1% | 10.8% | 6.75% | 14.5% | -0.89% | 35.2% | -5.97% | 26.5% | 9.27% | 9.38% | 15.8% | -0.16% | -0.74% | 6.18% | 12.9% | 3.77%
2 | COc1cc2oc(-c3cccc(C(=O)Nc4ccccc4)c3)cc(=O)c2c(OC)c1OC | 16.2% | 20.8% | 35.9% | 24.3% | 15.4% | 11.5% | 4.59% | 18.3% | 12.3% | 34.9% | 19.4% | 29.8% | 8.22% | 9.98% | 29.2% | 9.89% | -0.72% | 4.37% | 16.7% | 35.3%
3 | COc1cccc(C(=O)Nc2cccc(-c3cc(=O)c4c(OC)c(OC)c(OC)cc4o3)c2)c1 | 10.4% | 46.6% |  | 53.9% | 38.1% | 53.6% | 18.1% | 46.4% | 24.6% | 47.7% | 42.6% | 41.1% | 42.1% | 5.72% | 51.8% | 36.2% | 22.8% | 29.6% | 42.6% | 39.4%
4 | COc1ccc(C(=O)Nc2cccc(-c3cc(=O)c4c(OC)c(OC)c(OC)cc4o3)c2)cc1 | 4.43% | 54.8% | 71.4% | 53.7% | 38.7% | 53.3% | 42.6% | 52.2% | 33.2% | 42.1% | 46.1% | 44.6% | 53% | 24.8% | 93.3% | 27.7% | 12% | 35.4% | 41.6% | 49.8%
5 | COc1ccccc1NC(=O)c1cccc(-c2cc(=O)c3c(OC)c(OC)c(OC)cc3o2)c1 | 18.6% | 48.4% | 32.4% | 34.8% | 14.4% | 38.6% | 43% | 31.9% | 47.5% | 42.7% | 27.5% | 46.5% | 43.8% | 24.3% | 62.5% | 11% | 12.2% | 17.5% | 29.3% | 58.4%
6 | COc1cccc(C(=O)Nc2cccc(-c3cc(=O)c4c(O)c(OC)c(OC)cc4o3)c2)c1 | 9.51% | 58.4% | 54.8% | 43.7% | 21.6% | 27.9% | 23.8% | 44.5% | 34.1% | 50.7% | 25.7% | 39.1% | 35.5% | 28.8% | 31.2% | 28.4% | 19% | 16.6% | 29.8% | 48.9%
7 | COc1ccc(C(=O)Nc2cccc(-c3cc(=O)c4c(O)c(OC)c(OC)cc4o3)c2)cc1 | 0.04% | 7.47% | 20.8% | -0.05% | 16.6% | 1.12% | 20% | 30.2% | -0.49% | 35.5% | 2.38% | 33.7% | 23.7% | -6.18% | 42.3% | 28.9% | 9.52% | 34.1% | 13.9% | 16.2%
8 | COc1cc2oc(-c3cccc(C(=O)Nc4ccc5c(c4)OCO5)c3)cc(=O)c2c(OC)c1OC | 16.4% | 28.2% | 52.4% | 32.7% | -2.38% | 17.2% | 27.9% | 27.3% | 12.7% | 45.9% | 39.8% | 19.1% | 10.2% | 1.72% | 21.9% | 9.36% | -4.89% | 5.13% | 12.5% | 47.2%
9 | COc1cccc(NC(=O)c2cccc(-c3cc(=O)c4c(O)c(OC)c(OC)cc4o3)c2)c1 | 8.5% | 25.7% | 47.7% | 35.5% | 2.64% | 15.6% | 32.4% | 30.7% | 10.6% | 62.5% | 12% | 44.4% | 33.8% | 46% | 33.6% | 23.9% | 18.4% | 16.4% | 22.9% | 26.8%
10 | Cc1ccc(NC(=O)c2ccc(CN3CCN(C)CC3)cc2)cc1Nc1nccc(-c2cccnc2)n1 [IMATINIB] | -22.8% | 11.5% | 14.6% | -6.7% |  | 47.1% | -0.2% | 18.6% | -10.3% | 8.4% | -18.6% | 7.7% | -1% | 29.1% | 43.7% | 10.6% | -10% | -12.2% | -3.8% | 22.3%
